Test results: PMC3319382 (Bioorganic & medicinal chemistry, 2011)
Entries after “also recorded” stand apart in the source; their conditions may differ.

Columns and labels:
yeast Rce1p [1] = target: T1, yeast Rce1p (Saccharomyces cerevisiae, UniProt Q03530); details: ref [12], [13]; cited from earlier work
T1 sequence (Q03530 1-315): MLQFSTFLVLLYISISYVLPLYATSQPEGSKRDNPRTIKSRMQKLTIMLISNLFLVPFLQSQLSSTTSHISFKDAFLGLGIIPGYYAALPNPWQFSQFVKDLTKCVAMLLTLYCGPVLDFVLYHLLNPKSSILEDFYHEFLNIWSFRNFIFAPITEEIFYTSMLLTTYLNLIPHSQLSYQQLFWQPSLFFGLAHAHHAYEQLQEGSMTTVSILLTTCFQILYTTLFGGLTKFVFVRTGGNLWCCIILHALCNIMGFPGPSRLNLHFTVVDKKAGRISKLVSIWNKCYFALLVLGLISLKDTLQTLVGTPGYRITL

yeast Rce1p [2] = target: T1, yeast Rce1p; assay: fluorescence-based CAAX proteolysis kinetic assay; format: biochemical
How it was run: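 Enzyme source was carbonate-washed membranes from S. cerevisiae overexpressing yeast Rce1p as sole CAAX protease, diluted in 100 mM Hepes pH 7.5, 5 mM MgCl2 and preincubated 10 min at 30 °C. The final mix held 0.25 mg/mL membrane protein and a 10-point substrate series (0–45 or 0–50 μM) in triplicate wells. Read at 340/420 nm every 30–60 s for 1 h at 30 °C. Product was quantified against trypsin-cleaved standard curves.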

[3] = target: Ras Converting Enzyme 1 (Rce1p), HA-epitope tagged, yeast (S. cerevisiae) (UniProt Q03530); assay: cross-linking

Q: With `c1cnc2c(c1)ccc1cccnc12` [1,10-phenanthroline] as the molecule, how does the “inhibition of yeast Rce1p” value (yeast Rce1p [1]) read?
A: inhibited

Q: For `[Zn]` [zinc], which “inhibition of yeast Rce1p” value (yeast Rce1p [1]) is on record?
A: inhibited

Q: Which “h (Hill coefficient)” value (yeast Rce1p [2]; Rce1p-enriched membranes 0.25 mg/mL, pH 7.5, 30 °C, Hill Equation fit, n=5) does the source give for Abz-KSKTKC(C10BP)K(Dnp)IM [Peptide 6] here?
A: 1.8

Q: What about the Vmax/KM (yeast Rce1p [2]; Rce1p-enriched membranes 0.25 mg/mL, pH 7.5, 30 °C, n=5) of the same molecule?
A: 8.9×10^−5 L/min/mg protein

Q: And the “efficiency (Vmax/KM) of Rce1p processing, fold lower than 2” value (yeast Rce1p [2]; compared with 2)?
A: 10 -fold

Q: And the “maximal processing rate (Vmax), fold less than 2” value (yeast Rce1p [2]; compared with 2)?
A: approximately 7 -fold

Q: And the “efficiency (Vmax/KM) of Rce1p processing compared with 4” value (yeast Rce1p [2]; compared with 4)?
A: approximately double that of 4; also recorded: increased approximately two-fold

Q: And the “maximal processing rate (Vmax), fold greater than 4” value (yeast Rce1p [2]; compared with 4)?
A: 9 -fold

Q: And the “Rce1p substrate” value (yeast Rce1p [2]; fluorescence-based kinetic evaluation)?
A: could serve as a substrate for Rce1p

Q: What about the “binding affinity, fold less than that of 4” value (yeast Rce1p [2]; from KM, compared with 4) of the same molecule?
A: 4 -fold

Q: Which percent labeling of Rce1p by 14 (15 μM) left with 50 μM 2 [3] does the source give for “Peptide 2, Abz-KSKTKC(farnesyl)K(Dnp)IM, internally quenched fluorogenic farnesylated substrate based on the K-Ras4b C-terminal sequence” here?
A: 84%

Q: What about the percent labeling of Rce1p by 14 (15 μM) left with 100 μM 2 [3] of the same molecule?
A: 7%

Q: Which fold labeling efficiency against probe 8 (fold less than 8) [3] does the source give for “Peptide 9, Biotin-K(Dde)KSKTKC(C10BP)K(Dnp)IM” here?
A: 4
